In brackets after ≈: the same amount, converted by molar mass. Activity calls are given as the source filed them. The calls are words filed in the database; no cut-off is given here.
Tests used:
[1] = test system: Mycobacterium tuberculosis; assay: Antitubercular activity against Mycobacterium tuberculosis H37Rv P887 incubated for 1 to 9 days by inverted microscopic analysis; assay type: functional
Procedure, shortened: (§1)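 Bacteria immobilised in 0.5% agarose within microfluidic channels of a 96-well chip. Compound (0–632 μM; rifampicin 0–19.4 μM) supplied in Middlebrook 7H9 with 10% OADC and allowed to diffuse in. Incubated at 37 °C; channel boundary imaged by inverted microscopy (40×) at 1, 3, 5, 7 and 9 days. MIC90 taken as lowest concentration giving 90% growth inhibition. Triplicate.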

[2] = test system: Mycobacterium tuberculosis; assay: Antitubercular activity against MDR Mycobacterium tuberculosis X23 incubated for 1 to 9 days by inverted microscopic analysis; assay type: functional
[3] = test system: Mycobacterium tuberculosis; assay: Antitubercular activity against XDR Mycobacterium tuberculosis X24 incubated for 1 to 9 days by inverted microscopic analysis; assay type: functional; procedure, shortened: as §1
[4] = test system: Mycobacterium tuberculosis; assay: Antitubercular activity against XDR Mycobacterium tuberculosis X59 incubated for 1 to 9 days by inverted microscopic analysis; assay type: functional; procedure, shortened: as §1
[5] = Cytotoxicity against human HaCaT cells assessed as cell survival rate at 16 uM after 24 hrs by MTT assay; assay type: cell-based; conditions: read-out: Survival
Procedure, shortened: (§2)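 Cells treated for 24 h with test agent (0–400 μM) or rifampicin (0–16 μM), then MTT assay. Survival taken as A570 of treated cells over A570 of untreated cells, as a percentage. Average of triplicates from three independent experiments.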

[6] = Cytotoxicity against mouse NIH/3T3 cells assessed as cell survival rate at 16 uM after 24 hrs by MTT assay; assay type: cell-based, NIH3T3; conditions: read-out: Survival; procedure, shortened: as §2
[7] = Cytotoxicity against human MRC5 cells assessed as cell survival rate at 16 uM after 24 hrs by MTT assay; assay type: cell-based; conditions: read-out: Survival; procedure, shortened: as §2

With `CO[C@H]1/C=C/O[C@@]2(C)Oc3c(C)c(O)c4c(O)c(c(/C=N/N5CCN(C)CC5)c(O)c4c3C2=O)NC(=O)/C(C)=C\C=C\[C@H](C)[C@H](O)[C@@H](C)[C@@H](O)[C@@H](C)[C@H](OC(C)=O)[C@@H]1C` [RIFAMPIN] the MIC90 [1] was 0.61 µM (≈ 0.502 µg/mL), the MIC90 [2] was “inactive” and the MIC90 [3] was “inactive”. For the same molecule, the MIC90 [4] was “inactive”, the viability at 24 h, 16 µM [5] was 55% and the viability at 24 h, 16 µM [6] was 62%. For the same molecule, the viability at 24 h, 16 µM [7] was 53%.
